According to ChEMBL document CHEMBL1130743, “Immunosuppressant activity in human beta-casein fragment analogs” (1998):
Non-standard residues stand in square brackets, D forms with d. Residues, ends and D or L forms follow the SMILES beside them. Ac5c = NC1(C(=O)O)CCCC1; GABA = NCCCC(=O)O

Experiments:
Format in all cases: functional
[1] = species: Mus musculus; assay: Compound was tested for the immunomodulatory activity in vitro expressed as stimulation index by mixed lymphocyte reaction at 1 ug/mL
[2] = species: Mus musculus; assay: Compound was tested for the immunomodulatory activity in vitro expressed as stimulation index by mixed lymphocyte reaction at 0.1 ug/mL
[3] = species: Mus musculus; assay: Compound was tested for the immunomodulatory activity in vitro expressed as stimulation index by lymphocyte transformation test at 10 ug/mL
How it was run: (§1)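 Normal Swiss mouse splenocytes, RBCs lysed with 0.83% NH4Cl in 10 mM Tris pH 7.2, held at 5x10⁶ cells/ml in RPMI with 10% FCS. Cells cultured 72 h at 37°C in CO₂ with PHA-P mitogen and peptide (10, 1, 0.1, 0.01 µg/ml), then [³H]thymidine pulse and 18 h further incubation. Read as DPM ratio to untreated wells; triplicate runs, ±SD.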

[4] = species: Mus musculus; assay: Compound was tested for the immunomodulatory activity in vitro expressed as stimulation index by lymphocyte transformation test at 1 ug/mL; how it was run: as §1
[5] = species: Mus musculus; assay: Compound was tested for the immunomodulatory activity in vitro expressed as stimulation index by lymphocyte transformation test at 0.01 ug/mL; how it was run: as §1
[6] = species: Mus musculus; assay: Compound was tested for the immunomodulatory activity in vitro expressed as stimulation index by mixed lymphocyte reaction at 10 ug/mL
[7] = species: Mus musculus; assay: Compound was tested for the immunomodulatory activity in vitro expressed as stimulation index by lymphocyte transformation test at 0.1 ug/mL; how it was run: as §1
[8] = species: Mus musculus; assay: Compound was tested for the immunomodulatory activity in vitro expressed as stimulation index by mixed lymphocyte reaction 1 ug/mL
[9] = species: Mus musculus; assay: Compound was tested for the immunomodulatory activity in vitro expressed as stimulation index by mixed lymphocyte reaction (MLR) at 10 ug/mL

Question: With `CC[C@H](C)[C@H](NC(=O)[C@@H]1CCCN1C(=O)[C@H](CCC(=O)O)NC(=O)[C@@H](N)C(C)C)C(=O)N1CCC[C@H]1C(=O)N[C@@H](Cc1ccc(O)cc1)C(=O)O` as the molecule, how does the Stimulation index [1] read?
Answer: 0.9

Question: What about the Stimulation index [2] of the same molecule?
Answer: 1

Question: And the Stimulation index [3]?
Answer: 1.45

Question: What about the Stimulation index [4] of the same molecule?
Answer: 1.5

Question: And the Stimulation index [5]?
Answer: 1.27

Question: What about the Stimulation index [6] of the same molecule?
Answer: 0.9

Question: What about the Stimulation index [7] of the same molecule?
Answer: 1.43

Question: How did the Stimulation index [8] turn out when `CC[C@@H](C)[C@@H](NC(=O)[C@@H]1CCCN1C(=O)[C@H](CCC(=O)O)NC(=O)[C@@H](N)C(C)C)C(=O)N1CCC[C@H]1C(=O)N[C@H](Cc1ccc(O)cc1)C(=O)O` was run?
Answer: 0.75

Question: And the Stimulation index [2]?
Answer: 0.93

Question: What about the Stimulation index [3] of the same molecule?
Answer: 1.18

Question: And the Stimulation index [4]?
Answer: 1.22

Question: What about the Stimulation index [5] of the same molecule?
Answer: 0.82

Question: And the Stimulation index [6]?
Answer: 0.77

Question: And the Stimulation index [7]?
Answer: 1.08

Question: What does the source list for `CC[C@@H](C)[C@@H](NC(=O)[C@@H]1CCCN1C(=O)[C@@H](CCC(=O)O)NC(=O)[C@H](C)N)C(=O)N1CCC[C@H]1C(=O)N[C@H](Cc1ccc(O)cc1)C(=O)O`?
Answer: Stimulation index [1]: 0.82; Stimulation index [2]: 0.74; Stimulation index [3]: 1.22; Stimulation index [4]: 1.4; Stimulation index [5]: 1.17; Stimulation index [6]: 0.72; Stimulation index [7]: 1.57

Question: Which Stimulation index [1] does the source give for `CC[C@@H](C)[C@@H](NC(=O)[C@@H]1CCCN1C(=O)[C@H](CCC(=O)O)NC(=O)[C@H](C)N)C(=O)N1CCC[C@H]1C(=O)N[C@H](Cc1ccc(O)cc1)C(=O)O` here?
Answer: 0.89

Question: And the Stimulation index [2]?
Answer: 0.84

Question: What about the Stimulation index [3] of the same molecule?
Answer: 1.32

Question: And the Stimulation index [4]?
Answer: 1.3

Question: What about the Stimulation index [5] of the same molecule?
Answer: 1.32

Question: What about the Stimulation index [6] of the same molecule?
Answer: 0.75

Question: And the Stimulation index [7]?
Answer: 1.27

Question: For `CC[C@H](C)[C@H](NC(=O)C1(NC(=O)[C@H](CCC(=O)O)NC(=O)[C@@H](N)C(C)C)CCCC1)C(=O)N1CCC[C@H]1C(=O)N[C@@H](Cc1ccc(O)cc1)C(=O)O` (H-VE[Ac5c]IPY-OH), which Stimulation index [1] is on record?
Answer: 0.86

Question: And the Stimulation index [2]?
Answer: 0.65

Question: What about the Stimulation index [3] of the same molecule?
Answer: 1.1

Question: And the Stimulation index [4]?
Answer: 1.09

Question: And the Stimulation index [5]?
Answer: 0.69

Question: And the Stimulation index [6]?
Answer: 0.62

Question: And the Stimulation index [7]?
Answer: 0.7

Question: Which Stimulation index [1] does the source give for `CC[C@H](C)[C@H](NC(=O)CNC(=O)CNC(=O)[C@@H](N)C(C)C)C(=O)N1CCC[C@H]1C(=O)N[C@@H](Cc1ccc(O)cc1)C(=O)O` (H-VGGIPY-OH) here?
Answer: 0.95

Question: What about the Stimulation index [2] of the same molecule?
Answer: 0.66

Question: And the Stimulation index [3]?
Answer: 1.22

Question: What about the Stimulation index [4] of the same molecule?
Answer: 1.15

Question: What about the Stimulation index [5] of the same molecule?
Answer: 0.93

Question: And the Stimulation index [6]?
Answer: 0.88

Question: And the Stimulation index [7]?
Answer: 1.03

Question: For `CC[C@H](C)[C@H](NC(=O)CCCNC(=O)[C@@H](N)C(C)C)C(=O)N1CCC[C@H]1C(=O)N[C@@H](Cc1ccc(O)cc1)C(=O)O` (H-V[GABA]IPY-OH), which Stimulation index [1] is on record?
Answer: 0.77

Question: What about the Stimulation index [9] of the same molecule?
Answer: 0.74

Question: What about the Stimulation index [2] of the same molecule?
Answer: 0.67

Question: And the Stimulation index [3]?
Answer: 0.88

Question: What about the Stimulation index [4] of the same molecule?
Answer: 0.69

Question: And the Stimulation index [5]?
Answer: 0.55

Question: And the Stimulation index [7]?
Answer: 0.73
